Data: ChEMBL document CHEMBL4414651, “Discovery and Optimization of Salicylic Acid-Derived Sulfonamide Inhibitors of the WD Repeat-Containing Protein 5-MYC Protein-Protein Interaction” (J Med Chem, 2019)
Active and inactive are the calls of the source. The rule behind the calls is not given here.

How the values were obtained:
[1] = Solubility of the compound; format: physicochemical
Method in brief: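 Kinetic solubility, measured by an outside contract lab using a standard commercial assay format.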

[2] = target: T1, WD repeat-containing protein 5 (Homo sapiens, UniProt P61964)
[3] = Protein binding in plasma (unknown origin) assessed as unbound fraction; format: ADME, cell-free
[4] = Apparent permeability from apical to basolateral side in MDCK cells; format: ADME, cell-based, Canis lupus familiaris; conditions: dog
[5] = Apparent permeability from basolateral to apical side in MDCK cells; format: ADME, cell-based, Canis lupus familiaris; conditions: dog
Homo sapiens = organism: Homo sapiens; assay: Inhibition of human MLL1/WDR5/RBBP5/ASH2L/DPY30 complex assessed as reduction in histone methyl-transferase activity using H3-peptide as substrate
[6] = target: T1, WD repeat-containing protein 5; assay: Binding affinity to N-terminal FLAG-tagged human full-length WDR5 expressed in HEK293T cells harboring human C-terminal HA-tagged c-MYC assessed as disruption of WDR5-RBBP5 protein-protein interaction by SDS-PAGE based immunoblot assay; format: cell-based
Method in brief: (§1)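 HEK293 cells expressing FLAG-WDR5 and c-MYC-HA were kept in DMEM with 10% FBS, hygromycin B 50 μg/mL and puromycin 100 ng/mL. Lysates in Tris pH 8.0/NaCl/EDTA/1% Triton buffer were treated with compound at 50 μM or 6.25–50 μM. α-FLAG magnetic M2 beads, 2 h at 4 °C, then SDS-PAGE and α-RBBP5 immunoblot. Quantified against vehicle; at least two independent repeats.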

[7] = target: T1, WD repeat-containing protein 5; assay: Binding affinity to N-terminal FLAG-tagged human full-length WDR5 expressed in HEK293T cells harboring human C-terminal HA-tagged c-MYC assessed as disruption of WDR5-c-MYC protein-protein interaction by SDS-PAGE based immunoblot assay; format: cell-based
[8] = target: T1, WD repeat-containing protein 5; assay: Binding affinity to N-terminal FLAG-tagged human full-length WDR5 expressed in HEK293T cells harboring human C-terminal HA-tagged c-MYC assessed as disruption of WDR5-RBBP5 protein-protein interaction at 50 uM by SDS-PAGE based immunoblot assay; format: cell-based; method in brief: as §1
[9] = target: T1, WD repeat-containing protein 5; assay: Binding affinity to N-terminal FLAG-tagged human full-length WDR5 expressed in HEK293T cells harboring human C-terminal HA-tagged c-MYC assessed as disruption of WDR5-c-MYC protein-protein interaction at 50 uM by SDS-PAGE based immunoblot assay; format: cell-based
[10] = target: T1, WD repeat-containing protein 5; assay: Binding affinity to N-terminal FLAG-tagged human full-length WDR5 […] assessed as change in melting temperature at 10 uM by differential scanning fluorimetry
Method in brief: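 Thermal shift (differential scanning fluorimetry) on WDR5, with compounds at 10 μM. Samples were run in triplicate, and ΔTm is the average melting-temperature shift read by fluorescence.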

[11] = target: T1, WD repeat-containing protein 5; assay: Binding affinity to WDR5 (unknown origin) assessed as inhibition of WDR5-MLL1 protein-protein interaction by TR-FRET assay

Row | Structure (SMILES) | solubility [1] [µM] | Kd [2] [nM] | Fu [3] [%] | Papp [4] [×10⁻⁶ cm/s] | Papp [5] [×10⁻⁶ cm/s] | inhibition (Homo sapiens) | Activity [6] | Activity [7] | Activity [8] | Activity [9] | ΔTm [10] [°C] | inhibition [11]
1 | CNC(=O)c1c(O)c(NS(=O)(=O)c2cc(Br)ccc2O)cc(C2CC2)c1F | > 100 | 1420 | < 0.0002 | 12.9 | 3.4 | Active |  |  |  |  |  | 
2 | CNC(=O)c1cc(C2(C#N)CCC2)cc(NS(=O)(=O)c2cc(Br)cc(Cl)c2O)c1O | > 100 | 69 | < 0.0006 | 14 |  | Active | Dose-dependent effect | Dose-dependent effect | Active | Active | 5.53 | 
3 | N#CC1(c2cc(NS(=O)(=O)c3cc(Br)cc(Cl)c3O)c(O)c(C(=O)O)c2)CCC1 | > 100 | 30 | < 0.0003 | 0.33 |  | Active | Dose-dependent effect | Dose-dependent effect | Active | Active | 6.68 | inactive
4 | CNC(=O)c1cc(Cl)cc(NS(=O)(=O)c2cc(Br)ccc2O)c1O | > 100 | 746 | < 0.0004 | 16.7 | 14.1 | Active |  |  | Active | Active |  | 
